Ba/F3 V617F tox: loss of viability in JAK2V617F-driven Ba/F3 cells; 220,000 compounds, 1.1% hits; Ba/F3 EpoR-JAK2V617F viability, ATP luminescence; inhibition, % at 5.6 µM;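 active = inhibition above the campaign mean plus 3 SD over all tested compounds, cut at about 24% in these data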;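 note: cytokine-independent growth of Ba/F3 cells driven by EpoR plus mutant JAK2; 0% = DMSO-treated cells and 100% = JAK inhibitor I control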
IEC-6 tox-1: counter-screen for KLF5 inhibitors: cytotoxicity in IEC-6 cells | IEC-6 cytotoxicity, luminescence viability | inhibition, % at 5 µM | 290,000 compounds, 0.78% hits | AID 1825;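 note: 0% = plate median of test compound wells and 100% = cytotoxic reference compound wells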
b-catenin transl: alters nuclear translocation of beta-catenin in HeLa cells. immunofluorescence imaging. nuclear translocation activity, % at 5 µM. 190,000 compounds, 0.3% hits. AID 1665;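 active = nuclear translocation activity above 50% at 5 µM, with a well cell count of 50 or more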;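 note: per-cell ratio of nuclear to cytoplasmic median beta-catenin stain intensity; plate controls were DMSO negative control for no effect and GSK-3 inhibitor IX positive control for full effect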
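Test system: human HeLa cells, native beta-catenin. Compound dosing: 5 µM primary single dose, 0.1% DMSO, 0.02–20 µM confirmation series. Incubation: compound exposure 24 h at 37°C. Detection: beta-catenin immunostaining with DAPI counterstain, 20x imaging, 6 fields/well. Read-out basis: Nuclear/cytoplasmic beta-catenin signal ratio, % activation.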
MT stabilizer: stabilizes microtubules in HeLa cells; % tubulin-high responders, % at 10 µM; 200,000 compounds, 0.83% hits; HeLa tubulin immunostaining HCS, 24 h; share of cells brighter than vehicle mean+2SD;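 active = plate Z-score above 3 for both tubulin-high and condensed-nucleus cell shares, with cell loss under 80%, at 10 µM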;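 note: anti alpha tubulin signal scored within the nucleus-defined area of each cell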
KLF5 inh: suppresses KLF5 promoter-driven expression; DLD-1 KLF5 promoter-luciferase reporter, luminescence; inhibition, % at 5 µM; 290,000 compounds, 0.23% hits; AID 1700;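 active = inhibition above a per-plate limit of that plate's mean compound inhibition plus 3 SD, cut at about 60% in these data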;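 note: 0% = DMSO wells and 100% = LY294002 at 200 µM; higher means less KLF5 promoter-driven luciferase light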
BaF3 tox: parental Ba/F3 viability inhibition as JAK2V617F counter-screen; CellTiter-Glo ATP luminescence; inhibition, % at 5.6 µM; 220,000 compounds, 1.1% hits; AID 1486;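 active = inhibition above a per-campaign cutoff, the mean inhibition of all tested compounds plus 3 SD, cut at about 27% in these data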;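 note: 0% = DMSO wells and 100% = JAK Inhibitor I control wells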
KLF5 confirm: KLF5 inhibition, confirmation assay. inhibition, % at 4 µM. 610 compounds, 79% hits. DLD-1 KLF5 promoter firefly luciferase reporter, luminescence. shares compounds with KLF5 inh;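 active = inhibition above a set limit taken from the earlier primary screen, cut at about 63% in these data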;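 note: 0% = DMSO wells and 100% = LY294002 at 200 µM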
IEC-6 tox-2: kills rat IEC-6 cells in KLF5 counter-screen | AID 1905 | 610 compounds, 56% hits | shares compounds with KLF5 inh | inhibition, % at 4 µM | IEC-6 rat intestinal cells, viability luminescence; in the data active = inhibition above about 23%;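 note: cells exposed to compounds for 48 hours before viability read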
IEC-6 cytotox cf: IEC-6 cytotoxicity, confirmation assay | AID 1907 | 1,900 compounds, 63% hits | shares compounds with IEC-6 tox-1 | IEC-6 rat intestinal epithelial viability, luminescence | inhibition, % at 5 µM;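 note: 0% = vehicle and 100% = reference cytotoxic drug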
Numbers without * were called inactive; · = not tested or not shown. Hits are enriched below; roughly 2.1% of the tested compounds scored in any of these assays. Cut-off read from the data, not from the text of the source, unless noted: active = inhibition above about 22%; inactive = the rest.

SMILES | Ba/F3 V617F tox | IEC-6 tox-1 | b-catenin transl | MT stabilizer | KLF5 inh | BaF3 tox | KLF5 confirm | IEC-6 tox-2 | IEC-6 cytotox cf
CC(=O)N1CCc2c(sc3c2c(=O)n(-c2ccccc2)c(=O)n3CC(=O)NCC2CCCO2)C1 (configuration not stated) | · | -6 | · | · | -34 | · | · | · | ·
Cc1ccc(C)c(Oc2nnnn2-c2ccccc2)c1 | 1 | -5 | 2 | 5 | -7 | 7 | · | · | ·
CC1CCN(C(=O)CSc2nc(N)c(NC(=O)c3ccccc3)c(=O)[nH]2)CC1 | · | -3 | · | · | 6 | · | · | · | ·
N=c1c2c(-c3ccccc3)c(-c3ccccc3)n(Cc3ccco3)c2ncn1Cc1ccccc1 | 0 | 3 | · | 5 | -3 | 1 | · | · | ·
CCCCCCN1CC(O)=C(c2ccccc2)C1=N | -4 | -4 | -3 | 1 | -39 | 7 | · | · | ·
COc1cc2c(c(OC)c1OC)-c1ccc(OC)c(=O)cc1[C@@H](N(C)CC#CCO)CC2 | · | 93* | · | · | 81* | · | 92* | 75* | 74*
CCOc1ncccc1C(=O)N1CCN(c2cc(Cl)ccc2C)CC1 | 65* | 82* | 84* | 11 | 68* | 68* | 78* | 64* | 61*
CC(C)C(=O)Nc1ccc(S(=O)(=O)Nc2nccc(/C=C/c3ccccc3)n2)cc1 | 0 | -3 | -3 | 6 | -7 | -1 | · | · | ·
O=C(O)[C@@H]1CCCN1C(=O)CCc1c[nH]c2ccccc12 | · | -3 | · | · | -5 | · | · | · | ·
CCc1ccc(C(=O)Nc2nc3ccccc3[nH]2)cc1 | · | 14 | · | · | 84* | · | 72* | 6 | ·
O=C(Nc1nc(-c2ccccn2)cs1)c1ccccc1-n1cnnn1 | 66* | 90* | -2 | · | 71* | 63* | 76* | 59* | 70*
COc1ccc2c(c1)sc1nc(-c3ccccc3)cn12 | 70* | 76* | 0 | 3 | 72* | 69* | 103* | 70* | 55*
COc1cc2c(cc1OC)C(c1cccs1)N(C(=O)c1ccc(S(=O)(=O)N(C)C)cc1)CC2 (configuration not stated) | -2 | -1 | -1 | · | -2 | -10 | · | · | ·
O=C(O)c1ccc(N/N=C/c2c[nH]c3ccccc23)cc1 | · | -4 | · | · | 77* | · | 70* | 7 | ·
COc1cccc(NC(=S)Nc2cccc3ccccc23)c1 | · | 36* | · | · | -109 | · | · | · | 7
Cc1ccc(NC(=O)c2nsc(Cl)c2Cl)cc1 | 2 | 24* | -2 | · | -131 | -3 | · | · | -4
Cc1ccc2[nH]c3c(c2c1)CCN(C)C3 | · | 0 | · | · | -7 | · | · | · | ·
CC(C)C(=O)NCCCc1ccccc1 | 1 | 4 | -1 | 3 | -4 | 1 | · | · | ·
O=C1CC(c2cc(Br)ccc2F)c2cc3c(cc2N1)CCC3 (configuration not stated) | -4 | -6 | 38 | 13 | 0 | 4 | · | · | ·
O=C(N/N=C/c1c(O)ccc2ccccc12)c1cccnc1 | · | 75* | · | · | 82* | · | 81* | 20 | 19
Cc1ccc2c(c1)-c1c(ssc1=S)C(C)(C)N2C(=O)CSc1nncn1C | 2 | 2 | 0 | 3 | -23 | 5 | · | · | ·
C/C=C/C(=O)Nc1cccc(C2=NOC3(C2)C[C@@H](C(N)=O)N(C(=O)C(c2ccccc2)c2ccccc2)C3)c1 (some centres not stated) | · | · | -2 | · | · | · | · | · | ·
CCOc1ccc(CCNC(=O)Cc2ccc(NC(=O)C3=C(C)OCCS3)cc2)cc1 | · | 3 | · | · | -31 | · | · | · | ·
COc1cc2c(cc1OC)C(C)N(C(=O)c1cc(C)on1)CC2 (configuration not stated) | · | 85* | · | · | 74* | · | 89* | 54* | 55*
c1ccc(C2=Nn3c(nnc3-c3n[nH]c4c3CCC4)SC2)cc1 | 3 | 1 | 1 | 5 | -13 | 5 | · | · | ·
CCOc1ncccc1C(=O)N1CCN(c2cccc(C)c2C)CC1 | 81* | 86* | 186* | 11* | 73* | 81* | 85* | 60* | 54*

Screening results as filed in PubChem.
